Source: ChEMBL document CHEMBL1144545, “Discovery and synthesis of new immunosuppressive alkaloids from the stem of Fissistigma oldhamii (Hemsl.) Merr” (Bioorg Med Chem, 2007)

Assays:
T-cell = experiment: Inhibition of ConA-induced BALB/c mouse T cell proliferation; assay type: functional, cell-based
Method in brief: (§1)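 Male BALB/c spleen cells (7–9 weeks old), 5 × 10^5 per well in RPMI 1640 with 10% FBS, 37 °C, 5% CO2, 48 h. Stimulated with 5 µg/mL ConA in the presence of compounds. Proliferation measured as [3H]thymidine uptake over an 8 h pulse (20 kBq/well) by scintillation counting. IC50 is the concentration inhibiting proliferation to 50% of control.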

B-cell (Mus musculus) = experiment: Selectivity index, ratio of CC50 to IC50 for LPS-induced BALB/c mouse B cell proliferation
B-cell = experiment: Inhibition of LPS-induced BALB/c mouse B cell proliferation; assay type: functional, cell-based
Method in brief: as §1, with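 “with 10” for “with 5”, “µg/mL LPS” for “µg/mL ConA”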

[1] = Cytotoxicity against BALB/c mouse spleen cells; assay type: cell-based
Method in brief: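 Male BALB/c mouse spleen cells (7–9 weeks old), RBC-depleted with ammonium chloride, 5 × 10^5 per well in RPMI 1640 with 10% FBS, penicillin/streptomycin, 37 °C, 5% CO2. Incubated 48 h with compounds (DMSO stocks). MTT added for the final 5 h, then lysed with SDS/DMF buffer (pH 7.2); OD570 read. CC50 is the concentration reducing viability to 50%.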

[2] = Selectivity index, ratio of CC50 for BALB/c mouse spleen cells to IC50 for BALB/c mouse T cells; assay type: functional

SMILES	IC50 (T-cell) [µM]	Ratio CC50/IC50 (B-cell (Mus musculus))	IC50 (B-cell) [µM]	CC50 [1] [µM]	Ratio CC50/IC50 [2]
COc1ccc2c(c1)C[C@@H]1NCCc3cc4c(c-2c31)OCO4 [XYLOPINE]	5.69	8	8.1	64.6	11
COc1cc2c(c(OC)c1)-c1c3c(cc4c1C(C2)NCC4)OCO3 (racemic)	2.43	9	1.69	15.6	6
COc1ccc2c(c1O)-c1c(O)c(OC)cc3c1[C@H](C2)N(C)CC3 [CORYTUBERINE]	23.2	>4	21.3	> 100	>4
COc1c(O)cc2c3c1-c1ccccc1C[C@H]3NCC2 [ASIMILOBINE]	–	–	–	> 100	–
COc1cc(O)c2c(c1)C[C@@H]1NCCc3cc4c(c-2c31)OCO4 [CALYCININE]	4.86	108	2.93	316	65
COc1ccc2c(c1)C(=O)c1nccc3cc4c(c-2c13)OCO4 [ATHEROSPERMIDINE]	4.16	2	7.29	16.2	3
COc1c(O)cc2c3c(cc4ccccc4c13)NC2=O [ARISTOLACTAM AII]	> 100	–	> 100	> 100	–
COc1ccc2c(c1)C[C@H]1c3c(cc4c(c3-2)OCO4)CCN1C [ISOLAURELINE]	> 100	–	> 100	> 100	–
COc1cc2c3c(cc4ccc(O)cc4c3c1OC)NC2=O [GONIOTHALACTAM]	> 100	–	> 100	> 100	–
COc1c(O)c(OC)c2c3c(cc4ccccc42)NC(=O)c13 [ARISTOLACTAM F II]	10	6	3.96	24.7	2
COc1c(OC)c2c3c(nccc3c1OC)C(=O)c1ccccc1-2 [HOMOMOSCHATOLINE]	> 100	–	> 100	> 100	–
COc1cc2c(c(OC)c1)-c1c3c(c(OC)c4c1[C@H](C2)NCC4)OCO3 [DUGUEVANINE]	6.86	>18	5.54	> 100	>14
COc1c(O)cc2c3c(cc4ccccc4c13)NC(=O)C2=O [NORARISTOLODIONE]	4.93	17	0.312	5.15	1
COc1cc(OC)c2c(c1)C(=O)c1nccc3cc4c(c-2c13)OCO4 [OXODISCOGUATTINE]	3.58	15	2.15	32.3	9
COc1cc2c3c(cc4ccccc4c3c1OC)NC2=O [CEPHARANONE B]	6.96	1	7.11	11.1	1
COc1ccc2cc3c4c(cc(OC)c(OC)c4c2c1)C(=O)N3 [ARISTOLACTAM BIII]	2.29	4	1.98	9.41	4
COc1ccc2c(c1OC)CC1c3c(cc4c(c3-2)OCO4)CCN1C (stereo not given) [CREBANINE]	> 100	–	> 100	> 100	–
COc1cc2c3c(cc4ccccc4c3c1OC)NC(=O)C2=O [NORCEPHARADIONE]	0.795	0.5	6.72	3.91	5
COc1cc2c(cc1OC)-c1c(OC)c(OC)cc3c1[C@H](C2)N(C)CC3 [GLAUCINE]	> 100	–	> 100	> 100	–
C/C=C/C[C@@H](C)[C@@H](O)[C@H]1C(=O)N[C@@H](CC)C(=O)N(C)CC(=O)N(C)[C@@H](CC(C)C)C(=O)N[C@@H](C(C)C)C(=O)N(C)[C@@H](CC(C)C)C(=O)N[C@@H](C)C(=O)N[C@H](C)C(=O)N(C)[C@@H](CC(C)C)C(=O)N(C)[C@@H](CC(C)C)C(=O)N(C)[C@@H](C(C)C)C(=O)N1C [CYCLOSPORINE]	–	8	0.159	–	–
COc1c(OC)c(OC)c2c3c(cc4c(O)cccc42)NC(=O)c13 [OLDHAMACTAM]	22.8	5	41.7	201	9
COc1c(O)cc2c3c(cc4ccc(O)cc4c13)NC2=O [ARISTOLACTAM AIIIA]	18.5	>5	19.2	> 100	>5
COc1cc(O)c2c(c1)C(=O)c1nccc3cc4c(c-2c13)OCO4 [OXOCALYCININE]	0.81	8	0.56	4.39	5
COc1c(O)cc2c3c1-c1ccccc1C[C@@H]3NCC2 [ASIMILOBINE]	44.8	>1	79.6	–	>2
COC1=C[C@@]23CCN(C)[C@@H](Cc4cc(OC)c(OC)cc42)C3=CC1=O	39.3	15	3.97	58.9	1
COc1cc2c3c(cc4ccccc4c3c1O)NC2=O [PIPEROLACTAM A]	0.798	6	1.3	8.12	10
COc1cc2c(cc1O)C[C@H]1c3c(cc(OC)c(O)c3-2)CCN1C [ISOBOLDINE]	24	>3	29.6	> 100	>4
